Laboratory results: ChEMBL document CHEMBL1124174, “Substituted benzamides. 1. Potential nondopaminergic antagonists of chemotherapy-induced nausea and emesis” (J Med Chem, 1988)

Legend:
Canis familiaris [1] = test: In viov antagonism of cisplatin-induced emesis in dog measured as percentage protection for twice the dose of 1 mg/kg in 2 dogs; format: functional, Canis lupus familiaris
Outline: (§1)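 Nonfasted mature male or female beagles were dosed sc twice, 30 min before and 120 min after cisplatin (3 mg/kg iv; 3 mg/mL in warm 0.9% saline, used immediately). Emesis was observed up to 5 h; events within 2 min counted as one episode. Results were given as mean emetic episodes and % protection versus a dynamic control (historical and concurrent saline means pooled). t test versus saline.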

Canis familiaris [2] = test: In vivo antagonism of cisplatin-induced emesis in dog measured as percentage protection for twice the dose of 0.1 mg/kg in 2 dogs; format: functional, Canis lupus familiaris; outline: as §1
Canis familiaris [3] = test: In vivo antagonism of cisplatin-induced emesis in dog measured as percentage protection for twice the dose of 0.3 mg/kg in 2 dogs; format: functional, Canis lupus familiaris; settings: 0.3 mg/kg; outline: as §1
D(2) dopamine receptor = D(2) dopamine receptor (Rattus norvegicus, UniProt P61169); test: In vitro antagonistic activity against Dopamine receptor D2 was evaluated for the inhibition of [3H]spiperone binding
Sequence of D(2) dopamine receptor (P61169 whole entry): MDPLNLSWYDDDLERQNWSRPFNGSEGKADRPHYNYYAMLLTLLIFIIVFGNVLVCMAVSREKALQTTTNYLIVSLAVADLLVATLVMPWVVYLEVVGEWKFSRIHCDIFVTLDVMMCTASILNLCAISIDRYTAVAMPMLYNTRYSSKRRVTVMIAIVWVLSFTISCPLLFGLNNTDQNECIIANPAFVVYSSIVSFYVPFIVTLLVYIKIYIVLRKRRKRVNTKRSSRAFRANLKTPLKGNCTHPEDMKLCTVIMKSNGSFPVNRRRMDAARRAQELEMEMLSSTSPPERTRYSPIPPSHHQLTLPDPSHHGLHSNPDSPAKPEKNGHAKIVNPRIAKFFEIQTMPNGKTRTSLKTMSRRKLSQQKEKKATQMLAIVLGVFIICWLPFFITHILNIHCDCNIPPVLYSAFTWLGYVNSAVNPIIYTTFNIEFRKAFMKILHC
Outline: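 Rat striatal membranes were prepared by differential centrifugation in 50 mM Tris pH 7.4 at 4 °C. Membrane protein (10 mg) was incubated 15 min at 37 °C with 0.1 nM [3H]spiperone and varying competitor concentrations. Buffer: 50 mM Tris HCl pH 7.5, 0.1% ascorbic acid, pargyline, 120 mM NaCl, 5 mM KCl, 2 mM CaCl2, 1 mM MgCl2. (+)-Butaclamol defined nonspecific binding. Bound ligand was collected by filtration and scintillation counted. IC50 by log-logit regression.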

Canis familiaris [4] = test: In vivo antagonism of cisplatin-induced emesis in dog measured as emetic episodes, twice the dose of 0.1 mg/kg in 2 dogs; format: functional, Canis lupus familiaris; outline: as §1
Canis familiaris [5] = test: In vivo antagonism of cisplatin-induced emesis in dog measured as emetic episodes, twice the dose of 0.3 mg/kg in 2 dogs; format: functional, Canis lupus familiaris; settings: 0.3 mg/kg; outline: as §1
Canis familiaris [6] = test: In vivo antagonism of cisplatin-induced emesis in dog measured as emetic episodes, twice the dose of 1 mg/kg in 2 dogs; format: functional, Canis lupus familiaris; outline: as §1
Mustela putorius furo [7] = test: In vivo antagonism of cisplatin-induced emesis in ferret measured as percentage protection for twice the dose of 0.3 mg/kg and in 3 ferrets; format: functional; settings: 0.3 mg/kg
Outline: (§2)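 Nonfasted castrated male Fitch ferrets (1–1.5 kg) had jugular catheters implanted ≥48 h earlier under anesthesia. Compounds or saline were given iv twice, 5 min before and 90 min after cisplatin (12 mg/kg iv; 12 mg/mL in warm 0.9% saline). Emesis was observed up to 4 h; events within 1 min counted as one episode. Results were given as mean emetic episodes and % protection versus a pooled historical/concurrent control. t test versus saline.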

Mustela putorius furo [8] = test: In vivo antagonism of cisplatin-induced emesis in ferret measured as emetic episodes, twice the dose of 3 mg/kg and in 3 ferrets; format: functional; outline: as §2
Mustela putorius furo [9] = test: In vivo antagonism of cisplatin-induced emesis in ferret measured as emetic episodes, twice the dose of 0.3 mg/kg and in 3 ferrets; format: functional; settings: 0.3 mg/kg; outline: as §2
Mustela putorius furo [10] = test: In vivo antagonism of cisplatin-induced emesis in ferret measured as emetic episodes, twice the dose of 1 mg/kg and in 3 ferrets; format: functional; settings: 1 mg/kg; outline: as §2
Mustela putorius furo [11] = test: In vivo antagonism of cisplatin-induced emesis in ferret measured as percentage protection for twice the dose of 1 mg/kg and in 3 ferrets; format: functional; outline: as §2
Mustela putorius furo [12] = test: In vivo antagonism of cisplatin-induced emesis in ferret measured as percentage protection for twice the dose of 3 mg/kg and in 3 ferrets; format: functional; outline: as §2
[13] = biological target: D(2) dopamine receptor (Canis lupus familiaris) (UniProt Q9GJU1); test: In vivo antagonism activity against dopamine D2 receptor was measured as emesis in dog when administered subcutaneously; format: functional, organism-based
Sequence of D(2) dopamine receptor (Canis lupus familiaris) (Q9GJU1 whole entry): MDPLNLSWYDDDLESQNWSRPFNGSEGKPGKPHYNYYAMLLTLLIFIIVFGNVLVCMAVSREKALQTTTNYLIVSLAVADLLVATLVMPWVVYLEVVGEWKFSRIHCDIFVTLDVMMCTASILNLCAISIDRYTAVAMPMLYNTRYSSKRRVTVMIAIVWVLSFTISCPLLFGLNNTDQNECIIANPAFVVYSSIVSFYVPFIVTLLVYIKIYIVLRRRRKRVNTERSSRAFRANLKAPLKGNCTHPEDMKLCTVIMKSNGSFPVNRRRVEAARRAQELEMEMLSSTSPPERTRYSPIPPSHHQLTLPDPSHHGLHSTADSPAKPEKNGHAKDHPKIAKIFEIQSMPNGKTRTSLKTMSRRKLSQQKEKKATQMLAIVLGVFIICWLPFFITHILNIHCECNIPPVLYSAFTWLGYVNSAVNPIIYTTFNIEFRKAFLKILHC

Mustela putorius furo [14] = test: in vivo antagonism of cisplatin-induced emesis in ferret measured as emetic episodes, twice the dose of 3 mg/kg and in 3 ferrets; format: functional
Outline: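 Nonfasted castrated male Fitch ferrets (1–1.5 kg) carried jugular vein catheters implanted at least 48 h earlier under general anesthesia. Test compound or saline was given iv twice, 5 min before and 90 min after cisplatin (12 mg/kg iv; 12 mg/mL in warm saline). Emesis was watched for 4 h, with events within 1 min counted as one episode. % protection is relative to a pooled historical-plus-concurrent control, with t test versus saline.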

Mustela putorius furo [15] = test: In vivo antagonism of cisplatin-induced emesis in ferret measured as emetic episodes, twice the dose of mg/kg and in 3 ferrets; format: functional; outline: as §2
[16] = biological target: D(2) dopamine receptor (Rattus norvegicus) (UniProt P61169); test: In vivo antagonism activity against D2 receptor was measured as stereotypy in rat when administered subcutaneously; format: functional, organism-based
Sequence of D(2) dopamine receptor (Rattus norvegicus) (P61169 whole entry): as the sequence (P61169 whole entry) above
Outline: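 Male Long Evans rats (275 g) were dosed sc in dilute aqueous HCl (pH 4.5-5.5) 30 min before apomorphine (1 mg/kg sc).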

[17] = biological target: D(2) dopamine receptor (Rattus norvegicus) (UniProt P61169); test: In vivo antagonistic activity against dopamine D2 receptor was measured as catalepsy in rat when administered subcutaneously; format: functional, organism-based
Outline: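 Male Long Evans rats (275 g) received graded sc doses in dilute aqueous HCl (pH 4.5-5.5). They were observed 180 min for catalepsy, scored when the animal stayed stationary ≥15 s on a four-cork template.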

Canis familiaris [18] = test: In vivo antagonism of cisplatin-induced emesis in dog measured as emetic episodes, twice the dose of 6 mg/kg in 3 dogs; format: functional, Canis lupus familiaris
Outline: (§3)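 Nonfasted mature male or female beagles received test compound or saline sc twice, 30 min before and 120 min after cisplatin (3 mg/kg iv; 3 mg/mL in warm 0.9% saline, used at once). Emesis observed up to 5 h. Emetic episode = expulsion of stomach content; events within 2 min counted as one. Protection calculated against a dynamic control (historical mean pooled with concurrent saline control).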

Canis familiaris [19] = test: In vivo antagonism of cisplatin-induced emesis in dog measured as percentage protection for twice the dose of 6 mg/kg in 3 dogs; format: functional, Canis lupus familiaris; outline: as §3

SMILES: CCN(CC)CCNC(=O)c1cc(Cl)c(N)cc1OC(C)C(C)O (stereo in doubt; 8g)
- Protection (Canis familiaris [1]): 100%
- Protection (Canis familiaris [2]): 62%
- Protection (Canis familiaris [3]): 100%
- IC50 (D(2) dopamine receptor): > 1000 nM
- Emetic episodes (Canis familiaris [4]): 4
- Emetic episodes (Canis familiaris [5]): 0
- Emetic episodes (Canis familiaris [6]): 0
- Protection (Mustela putorius furo [7]): 49%
- Emetic episodes (Mustela putorius furo [8]; 3 mg/kg): 1
- Emetic episodes (Mustela putorius furo [9]): 0.7
- Emetic episodes (Mustela putorius furo [10]): 1.3
- Protection (Mustela putorius furo [11]; 1 mg/kg): 82%
- Protection (Mustela putorius furo [12]; 3 mg/kg): 86%

SMILES: CCN(CC)CCNC(=O)c1cc(Cl)c(N)cc1OCC(C)OC (stereo not drawn)
- ED50 [13]: > 3 mg/kg
- IC50 (D(2) dopamine receptor): > 1000 nM
- Emetic episodes (Mustela putorius furo [14]): 1
- Emetic episodes (Mustela putorius furo [15]): 3
- Protection (Mustela putorius furo [11]): 57%
- Protection (Mustela putorius furo [12]): 86%
- ED50 [16]: > 40 mg/kg
- ED50 [17]: > 40 mg/kg

SMILES: O=c1[nH]c2ccccc2n1CCCN1CCC(n2c(=O)[nH]c3cc(Cl)ccc32)CC1 [DOMPERIDONE]
- ED50 [13]: 0.08 mg/kg
- Emetic episodes (Canis familiaris [18]): 9.7
- Protection (Canis familiaris [19]): 30%
- Emetic episodes (Mustela putorius furo [8]): 3.3
- Protection (Mustela putorius furo [12]): 50%
- ED50 [16]: > 40 mg/kg
- ED50 [17]: > 40 mg/kg
